Data: ChEMBL document CHEMBL2401696, “Stereoselective synthesis and anti-proliferative effects on prostate cancer evaluation of 5-substituted-3,4-diphenylfuran-2-ones” (Eur J Med Chem, 2013)
Calls of active or inactive are those of the source. The calls are words filed in the database; no cut-off is given here.

Key:
PC-3 [1] = assay: Antiproliferative activity against human PC3 cells expressing SKP2 after 72 hrs by MTT assay; type: functional, cell-based; settings: PC-3, 72 h
Method in brief: (§1)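 Cells (PC3 and its PCDNA- and SKP2-transfected lines, DU145) grown in RPMI 1640 with 10% FBS; G418 added for transfected lines. Exponential cells seeded 1 × 10⁴/well, 24 h at 37 °C, then fresh medium with compounds at several concentrations for 72 h. MTT 1–3 h at 37 °C, dissolved in 4% HCl/96% isopropanol, absorbance 570 nm. Triplicate per concentration; IC50 from dose–response curves.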

PC-3 [2] = assay: Antiproliferative activity against human PC3 cells expressing PCDNA after 72 hrs by MTT assay; type: functional, cell-based; settings: PC-3, 72 h; method in brief: as §1
[3] = molecular target: T1, Prostaglandin G/H synthase 1 (Ovis aries) (UniProt P05979); assay: Inhibition of ovine COX-1 assessed as using arachidonic acid as substrate at 10 uM preincubated for 5 mins prior to substrate addition […] by enzyme immunoassay relative to control
T1 sequence (whole entry): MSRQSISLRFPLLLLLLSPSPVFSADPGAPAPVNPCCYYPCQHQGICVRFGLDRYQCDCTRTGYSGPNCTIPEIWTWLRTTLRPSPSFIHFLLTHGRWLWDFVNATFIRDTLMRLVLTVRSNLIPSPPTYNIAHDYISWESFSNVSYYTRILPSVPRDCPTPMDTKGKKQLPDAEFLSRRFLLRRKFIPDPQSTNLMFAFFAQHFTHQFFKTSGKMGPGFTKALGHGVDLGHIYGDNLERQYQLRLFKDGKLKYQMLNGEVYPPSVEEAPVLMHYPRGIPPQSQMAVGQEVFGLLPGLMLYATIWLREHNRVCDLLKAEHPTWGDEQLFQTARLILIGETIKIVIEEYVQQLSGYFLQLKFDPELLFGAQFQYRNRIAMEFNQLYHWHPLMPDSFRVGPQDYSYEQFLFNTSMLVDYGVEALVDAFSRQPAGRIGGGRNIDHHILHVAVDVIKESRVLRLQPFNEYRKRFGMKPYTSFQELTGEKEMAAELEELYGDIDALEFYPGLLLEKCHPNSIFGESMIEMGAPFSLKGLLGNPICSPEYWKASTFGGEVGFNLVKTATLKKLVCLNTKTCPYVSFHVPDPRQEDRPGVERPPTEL

[4] = molecular target: T2, Prostaglandin G/H synthase 2 (Ovis aries) (UniProt P79208); assay: Inhibition of ovine COX-2 assessed as using arachidonic acid as substrate at 10 uM preincubated for 5 mins prior to substrate addition measured after 2 hrs by enzyme immunoassay relative to control; settings: in the assay text read “after 2 mins” for “after 2 hrs”
T2 sequence (whole entry): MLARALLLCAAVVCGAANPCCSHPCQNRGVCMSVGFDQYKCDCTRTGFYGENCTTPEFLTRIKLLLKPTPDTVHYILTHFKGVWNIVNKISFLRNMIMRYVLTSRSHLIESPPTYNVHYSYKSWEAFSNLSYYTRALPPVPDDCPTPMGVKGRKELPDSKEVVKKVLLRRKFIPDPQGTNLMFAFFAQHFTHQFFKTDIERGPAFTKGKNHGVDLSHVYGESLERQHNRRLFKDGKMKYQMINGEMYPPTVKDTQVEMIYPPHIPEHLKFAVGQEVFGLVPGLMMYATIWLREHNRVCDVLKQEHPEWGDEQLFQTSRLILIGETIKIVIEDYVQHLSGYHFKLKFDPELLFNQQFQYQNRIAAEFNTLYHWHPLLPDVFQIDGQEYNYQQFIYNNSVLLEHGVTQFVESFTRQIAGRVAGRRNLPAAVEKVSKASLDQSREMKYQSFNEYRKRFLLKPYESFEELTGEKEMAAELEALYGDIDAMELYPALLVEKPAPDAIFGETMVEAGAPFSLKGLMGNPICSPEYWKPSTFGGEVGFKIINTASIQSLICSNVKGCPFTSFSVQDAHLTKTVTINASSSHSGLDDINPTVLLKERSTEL
Method in brief: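 Ovine COX-1 or COX-2 with heme in 0.1 M Tris-HCl pH 8.0, 5 mM EDTA, 2 mM phenol; compound (0.001–100 µM final, DMSO stocks) preincubated 5 min at 37 °C, then arachidonic acid added, stopped with 1 M HCl after 2 min. PGF2α (SnCl2 reduction) quantified by competitive EIA at 412 nm; % inhibition vs controls; mean of two determinations.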

PC-3 [5] = assay: Antiproliferative activity against human PC3 cells after 72 hrs by MTT assay; type: functional, cell-based; settings: PC-3, 72 h; method in brief: as §1
DU-145 = assay: Antiproliferative activity against human DU145 cells after 72 hrs by MTT assay; type: functional, cell-based; settings: DU-145, 72 h; method in brief: as §1
[6] = molecular target: T2, Prostaglandin G/H synthase 2 (Ovis aries); assay: Inhibition of ovine COX-2 assessed as using arachidonic acid as substrate at 10 uM preincubated for 5 mins prior to substrate addition measured after 2 mins by enzyme immunoassay relative to control

SMILES | IC50 (PC-3 [1]) [µM] | IC50 (PC-3 [2]) [µM] | inhibition [3] | inhibition [4] | IC50 (PC-3 [5]) [µM] | IC50 (DU-145) [µM] | inhibition [6] [%]
CS(=O)(=O)c1ccc(C2=C(c3ccccc3)C(=O)O/C2=C\c2cccc([N+](=O)[O-])c2)cc1 | > 100 | > 90 | inactive | inactive |  |  | 
CS(=O)(=O)c1ccc(C2=C(c3ccccc3)C(=O)O/C2=C\c2ccc(Br)cc2)cc1 | > 50 | 25.2 |  | inactive | > 50 | > 50 | 
CS(=O)(=O)c1ccc(C2=C(c3ccccc3)C(=O)OC2)cc1 [ROFECOXIB] | > 50 | > 50 |  |  | 200 | 200 | 
CS(=O)(=O)c1ccc(C2=C(c3ccccc3Cl)C(=O)O/C2=C\c2cccc3ccccc23)cc1 | > 50 | > 50 |  |  |  |  | 
CS(=O)(=O)c1ccc(C2=C(c3ccccc3Cl)C(=O)O/C2=C\c2ccc(F)cc2)cc1 | > 50 | > 50 |  |  |  |  | 
COC1(C)OC(=O)C(c2ccc(F)cc2)=C1c1ccc(S(C)(=O)=O)cc1 (stereo not given) | > 50 | 36.4 |  |  | > 50 | > 50 | 32.4
CS(=O)(=O)c1ccc(C2=C(c3ccccc3Cl)C(=O)O/C2=C\c2ccc(O)cc2)cc1 | > 50 | > 50 |  |  |  |  | 2.27
COc1cc(/C=C2\OC(=O)C(c3ccccc3)=C2c2ccc(S(C)(=O)=O)cc2)ccc1O | 25.5 | > 125 |  | 36.6% | > 50 | > 50 | 
COc1ccc(/C=C2\OC(=O)C(c3ccc(F)cc3)=C2c2ccc(S(C)(=O)=O)cc2)cc1 | > 50 | > 50 | 10.2% | inactive |  |  | 
CS(=O)(=O)c1ccc(C2=C(c3ccc(F)cc3)C(=O)O/C2=C\c2ccc(Cl)cc2)cc1 | > 50 | > 50 |  | inactive |  |  | 
COc1cc(/C=C2\OC(=O)C(c3ccc(F)cc3)=C2c2ccc(S(C)(=O)=O)cc2)cc(OC)c1OC | 25.4 | > 50 |  |  | > 50 | > 50 | 20.8
CS(=O)(=O)c1ccc(C2=C(c3ccccc3Cl)C(=O)OC2)cc1 | > 50 | > 50 | inactive | 7.97% |  |  | 
COc1cc(/C=C2\OC(=O)C(c3ccccc3Cl)=C2c2ccc(S(C)(=O)=O)cc2)ccc1O | 25.1 | > 50 |  | 14.9% | > 50 | > 50 | 
CS(=O)(=O)c1ccc(C2=C(c3ccccc3Cl)C(=O)O/C2=C\c2ccccc2Cl)cc1 | > 50 | > 50 |  |  |  |  | 
CS(=O)(=O)c1ccc(C2=C(c3ccc(F)cc3)C(=O)O/C2=C\c2ccc3c(c2)OCO3)cc1 | > 50 | > 50 |  |  |  |  | 
CS(=O)(=O)c1ccc(C2=C(c3ccc(F)cc3)C(=O)O/C2=C\c2ccco2)cc1 | > 50 | > 50 |  |  |  |  | 
CS(=O)(=O)c1ccc(C2=C(c3ccc(F)cc3)C(=O)O/C2=C\c2ccc(F)cc2)cc1 | > 50 | > 50 |  |  |  |  | 
CS(=O)(=O)c1ccc(C2=C(c3ccccc3Cl)C(=O)O/C2=C\c2ccc3c(c2)OCO3)cc1 | > 50 | > 50 |  |  |  |  | 
CN(C)c1ccc(/C=C2\OC(=O)C(c3ccccc3)=C2c2ccc(S(C)(=O)=O)cc2)cc1 | > 50 | > 50 |  |  |  |  | 
CS(=O)(=O)c1ccc(C2=C(c3ccccc3)C(=O)O/C2=C\c2ccccc2)cc1 | > 90 | > 90 |  |  |  |  | 
CS(=O)(=O)c1ccc(C2=C(c3ccc(F)cc3)C(=O)O/C2=C\c2cccc([N+](=O)[O-])c2)cc1 | > 50 | > 50 | inactive | inactive |  |  | 

SMILES | IC50 (PC-3 [1]) [µM] | IC50 (PC-3 [2]) [µM] | inhibition [3] | inhibition [4] | IC50 (PC-3 [5]) [µM] | IC50 (DU-145) [µM] | inhibition [6] [%]
CS(=O)(=O)c1ccc(C2=C(c3ccccc3)C(=O)O/C2=C\c2ccc(Cl)cc2)cc1 | > 50 | > 50 | 14.6% | inactive |  |  | 
CS(=O)(=O)c1ccc(C2=C(c3ccc(F)cc3)C(=O)O/C2=C\c2cccc3ccccc23)cc1 | 25.4 | 20 |  | inactive | > 50 | > 50 | 
COc1cc(/C=C2\OC(=O)C(c3ccccc3Cl)=C2c2ccc(S(C)(=O)=O)cc2)cc(OC)c1OC | > 50 | > 50 |  |  |  |  | 
COc1cc(/C=C2\OC(=O)C(c3ccccc3)=C2c2ccc(S(C)(=O)=O)cc2)cc(OC)c1OC | > 100 | > 90 |  |  |  |  | 
CS(=O)(=O)c1ccc(C2=C(c3ccccc3)C(=O)O/C2=C\c2ccc(O)cc2)cc1 | > 50 | 25.9 |  | 14.4% | > 50 | > 50 | 
CS(=O)(=O)c1ccc(C2=C(c3ccc(F)cc3)C(=O)O/C2=C\c2ccc(O)cc2)cc1 | 25.7 | 25.9 |  | 19.5% | > 50 | > 50 | 
CS(=O)(=O)c1ccc(C2=C(c3ccc(F)cc3)C(=O)O/C2=C\c2ccccc2)cc1 | > 50 | > 50 |  |  |  |  | 
CS(=O)(=O)c1ccc(C2=C(c3ccc(F)cc3)C(=O)O/C2=C\c2ccc(Br)cc2)cc1 | > 50 | > 50 |  |  |  |  | 
CS(=O)(=O)c1ccc(C2=C(c3ccccc3)C(=O)O/C2=C\c2ccc3c(c2)OCO3)cc1 | 50.6 | 37.2 |  |  | > 50 | > 50 | 24.6
CC(C)=C1OC(=O)C(c2ccc(F)cc2)=C1c1ccc(S(C)(=O)=O)cc1 | > 50 | > 50 |  |  |  |  | 
CS(=O)(=O)c1ccc(C2=C(c3ccccc3)C(=O)O/C2=C\c2ccco2)cc1 | > 100 | > 100 | inactive | inactive |  |  | 
CS(=O)(=O)c1ccc(C2=C(c3ccccc3Cl)C(=O)O/C2=C\c2ccc(Br)cc2)cc1 | > 50 | > 50 |  |  |  |  | 
CC(C)=CCC/C(C)=C\C=C1/OC(=O)C(c2ccccc2)=C1c1ccc(S(C)(=O)=O)cc1 | > 50 | > 50 |  |  |  |  | 
CN(C)c1ccc(/C=C2\OC(=O)C(c3ccc(F)cc3)=C2c2ccc(S(C)(=O)=O)cc2)cc1 | 47.2 | > 50 | inactive | inactive | > 50 | > 50 | 
CS(=O)(=O)c1ccc(C2=C(c3ccccc3)C(=O)O/C2=C\c2cccc3ccccc23)cc1 | > 50 | > 50 |  |  |  |  | 
COC1(C)OC(=O)C(c2ccccc2)=C1c1ccc(S(C)(=O)=O)cc1 (stereo not given) | 20.3 | 37.1 |  |  | > 50 | > 50 | 
O=c1[nH]cc(F)c(=O)[nH]1 [FLUOROURACIL] |  | 31.4 |  |  |  |  | 
CS(=O)(=O)c1ccc(C2=C(c3ccccc3Cl)C(=O)O/C2=C\c2ccco2)cc1 | > 50 | > 50 |  |  |  |  | 
CC(C)=C1OC(=O)C(c2ccccc2)=C1c1ccc(S(C)(=O)=O)cc1 | > 50 | > 50 |  |  |  |  | 
CN(C)c1ccc(/C=C2\OC(=O)C(c3ccccc3Cl)=C2c2ccc(S(C)(=O)=O)cc2)cc1 | 30.1 | > 50 |  | 4.49% | > 50 | > 50 | 
CS(=O)(=O)c1ccc(C2=C(c3ccc(F)cc3)C(=O)O/C2=C\c2ccccc2Cl)cc1 | > 50 | > 50 |  |  |  |  | 
